Reference: ChEMBL document CHEMBL6182837, “Discovery and biological evaluation of nitrofuranyl-pyrazolopyrimidine hybrid conjugates as potent antimicrobial agents targeting Staphylococcus aureus and methicillin-resistant S. aureus” (RSC Med Chem, 2025)
≈ marks a conversion by molar mass, not a printed value. Calls of active or inactive are those of the source. No cut-off for these calls is given here.

Assays:
Staphylococcus aureus [1] = assay: Inhibition of biofilm formation of methicillin-resistant Staphylococcus aureus ATCC 15187 at 0.5 times MIC incubated for 27 hrs by absorbance based method; format: functional, organism-based
Staphylococcus aureus [2] = assay: Induction of morphological disruption in methicillin-resistant Staphylococcus aureus ATCC 15187 at 1 to 2 times MIC incubated for 2 to 6 hrs by SEM analysis; format: functional, organism-based; conditions: time 2-6 hrs
Procedure, shortened: (§1)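 Bacteria incubated for 2 h and 6 h at 1×, 2× and 4× MIC, with vancomycin and daptomycin at 1× and 2× MIC and untreated cells; cell morphology imaged by scanning electron microscopy.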

Staphylococcus aureus [3] = assay: Induction of morphological disruption in Staphylococcus aureus ATCC 29213 at 1 to 2 times MIC incubated for 2 to 6 hrs by SEM analysis; format: functional, organism-based; conditions: time 2-6 hrs; procedure, shortened: as §1
Staphylococcus aureus [4] = assay: Antibacterial activity against Staphylococcus aureus SA-K2191 overexpressing MsrA by Alamar blue staining based analysis; format: functional
Staphylococcus aureus [5] = assay: Inhibition of biofilm formation of Staphylococcus aureus ATCC 29213 at 0.5 times MIC incubated for 27 hrs by absorbance based method; format: functional, organism-based
Staphylococcus aureus [6] = assay: Disruption of pre-formed biofilms of Staphylococcus aureus ATCC 29213 at 4 to 6 times MIC incubated for 24 hrs by absorbance based method relative to control; format: functional
Staphylococcus aureus [7] = assay: Antibacterial activity against Staphylococcus aureus SA-1199B overexpressing NorA by Alamar blue staining based analysis; format: functional
Staphylococcus aureus [8] = assay: Antibacterial activity against methicillin-resistant Staphylococcus aureus ATCC 15187 infected in male […] mouse assessed as reduction in bacterial load in kidney at 50 mg/kg measured after 24 hrs by colony counting method; format: functional, organism-based
Procedure, shortened: (§2)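 Mouse peritonitis model: 0.1 ml MRSA suspension (10^8 CFU ml−1) given intraperitoneally; treatment intraperitoneal at 50 or 100 mg kg−1 at 2 and 5 h post-infection, with saline and vancomycin (50 mg kg−1) controls; killed at 24 h; kidney and lung homogenates plated on Mueller–Hinton agar with 20 μg ml−1 ciprofloxacin, 24 h; CFU ml−1; unpaired t-test.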

Staphylococcus aureus [9] = assay: Disruption of pre-formed biofilms of methicillin-resistant Staphylococcus aureus ATCC 15187 at 4 to 6 times MIC incubated for 24 hrs by absorbance based method relative to control; format: functional
Staphylococcus aureus [10] = assay: Disruption of cell membrane integrity in Staphylococcus aureus ATCC 29213 assessed as red fluorescence at 2 times MIC incubated for 2.5 hrs by DAPI/PI staining based fluorescence microscopy; format: functional, organism-based
Procedure, shortened: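 Bacteria treated at 1× and 2× MIC, with vancomycin 2× MIC as control and an untreated blank; stained with DAPI (all cells) and propidium iodide (membrane-damaged cells); imaged by fluorescence microscopy, red PI signal taken as membrane damage.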

Staphylococcus aureus [11] = assay: Antibacterial activity against Ciprofloxacin-sensitive Staphylococcus aureus […] by Alamar blue staining based analysis; format: functional
Staphylococcus aureus [12] = assay: Antibacterial activity against Staphylococcus aureus SA-K2192 overexpressing TetK by Alamar blue staining based analysis; format: functional
Staphylococcus aureus [13] = assay: Antibacterial activity against methicillin-resistant Staphylococcus aureus ATCC 15187 infected in male […] mouse assessed as reduction in bacterial load in lung at 50 mg/kg measured after 24 hrs by colony counting method; format: functional, organism-based; procedure, shortened: as §2
[14] = Cytotoxicity in human HepG2 cells incubated for 24 hrs by MTT assay; format: toxicity, cell-based
Procedure, shortened: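 HepG2 cells, 1 × 10^4 per well in DMEM/10% FBS, 24 h attachment; compounds 200 to 0.19 μg ml−1 for 24 h at 37 °C, 5% CO2; MTT 2.5 mg ml−1 for 3 h, formazan in DMSO, OD 570 nm; doxorubicin 10 μM control.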

Escherichia coli = assay: Antibacterial activity against Escherichia coli ATCC 25922 incubated for 24 hrs by Alamar blue staining based microdilution method; format: functional
Staphylococcus aureus [15] = assay: Antibacterial activity against Staphylococcus aureus ATCC 29213 incubated for 24 hrs by Alamar blue staining based microdilution method; format: functional
Staphylococcus aureus [16] = assay: Antibacterial activity against methicillin-resistant Staphylococcus aureus ATCC 15187 incubated for 24 hrs by Alamar blue staining based microdilution method; format: functional

Compound	IC50 at 24 h [14] [µg/mL]	MIC (Escherichia coli)	MIC (Staphylococcus aureus [15]) [µg/mL]	MIC (Staphylococcus aureus [16]) [µg/mL]	other results
CN[C@H](CC(C)C)C(=O)N[C@H]1C(=O)N[C@@H](CC(N)=O)C(=O)N[C@H]2C(=O)N[C@H]3C(=O)N[C@H](C(=O)N[C@H](C(=O)O)c4cc(O)cc(O)c4-c4cc3ccc4O)[C@H](O)c3ccc(c(Cl)c3)Oc3cc2cc(c3O[C@@H]2O[C@H](CO)[C@@H](O)[C@H](O)[C@H]2O[C@H]2C[C@](C)(N)[C@H](O)[C@H](C)O2)Oc2ccc(cc2Cl)[C@H]1O [VANCOMYCIN]					inhibition (Staphylococcus aureus [1]): inactive; Activity (Staphylococcus aureus [2]): Active; Activity (Staphylococcus aureus [3]): Active; MIC (Staphylococcus aureus [4]): 0.25 µg/mL (≈ 0.173 µM); inhibition (Staphylococcus aureus [5]): inactive; Activity (Staphylococcus aureus [6]): 40%; MIC (Staphylococcus aureus [7]): 0.25 µg/mL (≈ 0.173 µM); Activity (Staphylococcus aureus [8]): Active; Activity (Staphylococcus aureus [9]): 40%; Activity (Staphylococcus aureus [10]): Active; MIC (Staphylococcus aureus [11]): 0.25 µg/mL (≈ 0.173 µM); MIC (Staphylococcus aureus [12]): 0.56 µg/mL (≈ 0.386 µM); Activity (Staphylococcus aureus [13]): Active
CCCc1nn(C)c2c(N3CCOCC3)nc(-c3ccc([N+](=O)[O-])o3)nc12	> 50	inactive	> 32	> 32	
CCCc1nn(C)c2c(NCc3cccnc3)nc(-c3ccc([N+](=O)[O-])o3)nc12	> 50	inactive	8 (≈ 20.3 µM)	4 (≈ 10.2 µM)	
CCCc1nn(C)c2c(NCCO)nc(-c3ccc([N+](=O)[O-])o3)nc12	> 50	inactive	> 32	8 (≈ 23.1 µM)	
CCCc1nn(C)c2c(NCCCCO)nc(-c3ccc([N+](=O)[O-])o3)nc12	> 50	inactive	4 (≈ 10.7 µM)	0.25 (≈ 0.668 µM)	
CCCc1nn(C)c2c(Nc3ccc(OC)cc3)nc(-c3ccc([N+](=O)[O-])o3)nc12	> 50	inactive	> 32	> 32	
CCCc1nn(C)c2c(Nc3ccc(Cl)cc3)nc(-c3ccc([N+](=O)[O-])o3)nc12	> 50	inactive	> 32	> 32	
CCCCCCCCCC(=O)N[C@@H](Cc1c[nH]c2ccccc12)C(=O)N[C@@H](CC(N)=O)C(=O)N[C@@H](CC(=O)O)C(=O)N[C@@H]1C(=O)NCC(=O)N[C@@H](CCCN)C(=O)N[C@@H](CC(=O)O)C(=O)N[C@H](C)C(=O)N[C@@H](CC(=O)O)C(=O)NCC(=O)N[C@H](CO)C(=O)N[C@@H]([C@@H](C)CC(=O)O)C(=O)N[C@@H](CC(=O)c2ccccc2N)C(=O)O[C@@H]1C					Activity (Staphylococcus aureus [2]): Active; Activity (Staphylococcus aureus [3]): Active
CCCc1nn(C)c2c(N3CCC(CO)CC3)nc(-c3ccc([N+](=O)[O-])o3)nc12	> 50	inactive	> 32	> 32	
O=C(O)c1cn(C2CC2)c2cc(N3CCNCC3)c(F)cc2c1=O [CIPROFLOXACIN]			0.25 (≈ 0.754 µM)		MIC (Staphylococcus aureus [4]): 4.14 µg/mL (≈ 12.5 µM); MIC (Staphylococcus aureus [7]): 4.14 µg/mL (≈ 12.5 µM); MIC (Staphylococcus aureus [11]): 0.25 µg/mL (≈ 0.754 µM); MIC (Staphylococcus aureus [12]): 0.25 µg/mL (≈ 0.754 µM)
CCCc1nn(C)c2c(NCCN3CCOCC3)nc(-c3ccc([N+](=O)[O-])o3)nc12	> 50	inactive	> 32	> 32	
CCCc1nn(C)c2c(NCc3ccc(OC)cc3)nc(-c3ccc([N+](=O)[O-])o3)nc12	> 50	inactive	> 32	> 32	
CCCc1nn(C)c2c(N3CCC(CCO)CC3)nc(-c3ccc([N+](=O)[O-])o3)nc12	> 50	inactive	> 32	> 32	
CCCc1nn(C)c2c(=O)[nH]c(-c3ccc([N+](=O)[O-])o3)nc12	> 50	inactive	8 (≈ 26.4 µM)	8 (≈ 26.4 µM)	
CCCc1nn(C)c2c(N3CCN(c4cccc(O)c4)CC3)nc(-c3ccc([N+](=O)[O-])o3)nc12	> 50	inactive	> 32	> 32	
CCCc1nn(C)c2c(NCc3ccncc3)nc(-c3ccc([N+](=O)[O-])o3)nc12	> 50	inactive	1 (≈ 2.54 µM)	1 (≈ 2.54 µM)	
CCCc1nn(C)c2c(N3CCC(c4ccccc4)CC3)nc(-c3ccc([N+](=O)[O-])o3)nc12	> 50	inactive	> 32	> 32	
CCCc1nn(C)c2c(N3CCN(c4ccccc4O)CC3)nc(-c3ccc([N+](=O)[O-])o3)nc12	> 50	inactive	> 32	> 32	
CCCc1nn(C)c2c(Nc3ccc(OC(F)(F)F)cc3)nc(-c3ccc([N+](=O)[O-])o3)nc12	> 50	inactive	> 32	> 32	
